# Screening data as filed in PubChem BioAssay.
# core dimer inh: inhibitors of HCV core protein dimerization, primary screen, biochemical, TR-FRET, high-throughput; TR-FRET GST/Flag-core106 dimerization, 1536-well; inhibition, % at 5 µM; 0.33% of 300,000 active; AID 1899, 2009;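 active = inhibition above the mean of all tested compounds plus 3 SD, set per screening campaign, cut at about 45% in these data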
#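 System: GST/Flag-tagged HCV core106 proteins. Incubation: compound-protein-antibody incubation 4 h at 22.5 °C. Technique: HTRF with 340 nm excitation, 617/671 nm emission. Medium: KF-containing HEPES buffer, pH 7.45, DTT, CHAPS, BSA. Read-out: inhibition (%) from 671 over 617 nm ratio. Also added: Eu(K)-anti-GST 90 ng/mL plus XL665-anti-Flag 1 µg/mL.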
# AI-2 QS mod: Vibrio harveyi AI-2 quorum sensing modulators, primary screen, JMH597 strain, luminescence/OD600 ratio. Vibrio harveyi JMH597 AI-2 luminescence/OD600 ratio, 9 h; active compounds read low; strain lacks LuxN and CqsS sensors; 0 = neutral-control median. activity change, % at 7.5 µM. 0.4% of 300,000 active. AID 2094, 2009; in the data active = activity change below about -75%, passing the limit was not always enough;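 note: luminescence divided by OD600 gain over 9 h not by final OD600 alone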
# HSF1 inhib: HSF1 inhibitors in luciferase reporter cells, primary screen, cell-based, NIH3T3, luminescence; 0.77% of 300,000 active; NIH3T3-HGL HSE-luciferase, MG132-induced, luminescence 8 h; active compounds read low; AID 2098, 2009; activity change, negative = inhibition, % at 7.5 µM (by protocol);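 active = more than half of replicate wells show activity change below -50%, luminescence cut by over half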;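 note: luciferase reports HSF-1 transcriptional activity via heat shock element; 0% = median of DMSO wells and -100% = zero luminescence signal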
# HSF-1 act: HSF-1 activators, primary screen, NIH3T3-HGL cells, MG132 stress, luminescence, single point; NIH3T3-HGL HSF-1 luciferase reporter, 8 h; 100% = twice DMSO control signal; activation, % at 9 µM; 1.7% of 300,000 active; AID 504408, 2011;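 active = mean replicate activation of at least 50% with a set share of replicates each reaching 50%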;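 note: 0% = median of the neutral control wells and 100% = twice that signal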
# PHOSPHO1 inh: PubChem AID 1565; Phosphoethanolamine/phosphocholine phosphatase (Homo sapiens), Q8TCT1; recombinant PHOSPHO1, absorbance phosphatase assay; inhibition, % at 13.3 µM; 1.1% of 290,000 active; in the data active = inhibition above about 60%
# Target sequence (Q8TCT1 whole entry, looked up): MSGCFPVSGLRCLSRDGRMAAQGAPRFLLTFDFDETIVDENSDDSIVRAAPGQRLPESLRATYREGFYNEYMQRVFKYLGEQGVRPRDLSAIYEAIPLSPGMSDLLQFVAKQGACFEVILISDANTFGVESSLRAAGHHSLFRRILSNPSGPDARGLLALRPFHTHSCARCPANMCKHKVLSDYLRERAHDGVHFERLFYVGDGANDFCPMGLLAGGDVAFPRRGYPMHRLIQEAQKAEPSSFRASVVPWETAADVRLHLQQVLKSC
# ALR H2O2 inh: inhibitors of human ALR sulfhydryl oxidase, primary screen, biochemical, H2O2 detection, HRP-luminol luminescence, single point. FAD-linked sulfhydryl oxidase ALR (Homo sapiens), P55789. purified ALR, DTT oxidation. inhibition, % (concentration not given with the values). 3.8% of 290,000 active;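 active = mean replicate inhibition above about 79%, with every replicate also reaching it, limit read from the data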
# Target sequence (P55789 whole entry, looked up): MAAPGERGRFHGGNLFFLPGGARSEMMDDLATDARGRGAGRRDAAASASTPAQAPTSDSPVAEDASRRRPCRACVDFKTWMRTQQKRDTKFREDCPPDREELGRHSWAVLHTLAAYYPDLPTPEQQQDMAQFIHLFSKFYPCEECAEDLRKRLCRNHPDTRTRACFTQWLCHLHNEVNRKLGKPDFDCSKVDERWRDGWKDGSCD
# * = called active by the depositor; / = not tested or not shown. Rows were chosen to be rich in hits. Some 6.8% of all compounds tested hit in one or more screens of this group.
SMILES,core dimer inh,AI-2 QS mod,HSF1 inhib,HSF-1 act,PHOSPHO1 inh,ALR H2O2 inh
S=C(Nc1cccc2ccccc12)NN1CCOCC1,3,12,16,5,94*,21
COc1ccc(S(=O)(=O)N(C)C[C@H]2Oc3ccc(NC(=O)Cc4cn(C)c5ccccc45)cc3C(=O)N([C@@H](C)CO)C[C@@H]2C)cc1,/,/,/,/,/,-2
Cc1cc(C)n2nc(C(=O)N3CCCC(Nc4ccc(C(C)C)cc4)C3)cc2n1 (configuration not stated),12,11,9,15,-3,97*
O=C(Nc1ccc2ccccc2c1)c1ccc(Cl)cc1Cl,-6,9,13,51*,42,-16
Cc1nc(NCCc2ccccc2F)c(C#N)c(C)c1[N+](=O)[O-],-1,14,3,10,22,-4
Cc1cccc(NC(=O)CSCC(=O)N(C)CC(=O)Nc2cccc(F)c2)c1,3,2,-1,3,/,68
N/C(=N\O)c1ccccc1N1CCCCC1,-5,11,2,-3,23,90*
Cn1c(NNC(=O)CCC2CCCCC2)cc(=O)n(C)c1=O,-2,10,-4,18,4,-2
O=C1CSC(=S)N1Cc1cccnc1,0,0,3,29,-30,-11
CCc1cc(/C(Cc2csc(C)n2)=N/O)c(O)cc1O,-4,34,-3,17,3,38
COc1ccc(OC)c(N(CC(=O)N2CCC(C)CC2)S(=O)(=O)c2ccccc2)c1,0,11,19,60*,8,/
N#Cc1ccsc1NC(=O)COC(=O)c1ccc(NC(N)=O)cc1,6,15,19,35,47,/
S=C(Nc1ccc(Cl)cc1)Nc1cccc2cnccc12,10,8,23,61*,17,-13
Cn1c(-c2ccc3nc(N)sc3c2)nc2cc(N)ccc21,-15,2,24,34,18,99*
C=CCn1c(SCC(=O)c2ccc(O)c(O)c2)nnc1-c1cccc(Cl)c1,/,/,/,/,/,98*
COc1ccc(S(=O)(=O)Nc2cc3c4c(oc3c3ccccc23)CC(C)(C)CC4=O)cc1,17,27,11,32,28,/
COc1ccc2[nH]cc(C(=O)CNc3nc(C)cs3)c2c1,-26,19,-5,-1,89*,81*
C=CCC1(Cl)C(=O)C(Cl)=C(N2CCOCC2)C1(OC)OC (configuration not stated),-10,7,-4,-6,-25,1
CCCS(=O)(=O)c1nnnn1-c1cccc(OC)c1,5,-63,-95*,-95,0,98*
O=C(Nc1ccc(N2CCN(C(=O)c3ccccc3)CC2)cc1)c1ccc([N+](=O)[O-])o1,/,30,89,111*,35,/
O=C(CC(c1ccco1)S(=O)(=O)c1ccccc1)c1ccccc1 (configuration not stated),-4,-2,65,85*,-10,0
Cc1cn2c(=O)c(C(=O)N3CCN(c4ccccc4Cl)CC3)cnc2s1,0,7,-4,-2,/,1
CCOC(=O)CNC(=O)c1ccc(OCC(F)(F)F)cc1,-9,12,7,21,36,-14
O=C1c2ccccc2-c2onc3ccc(N4CCCC4)c1c23,/,27,59,93*,26,/
CCOC(=O)CSC1=C(C#N)C(c2ccccc2C)C2=C(CCCC2=O)N1 (configuration not stated),-7,7,-85*,-89,10,-4
SMILES,core dimer inh,AI-2 QS mod,HSF1 inhib,HSF-1 act,PHOSPHO1 inh,ALR H2O2 inh
COCCn1c(=S)[nH]c2cc(C(=O)NC(C)C)ccc2c1=O,2,/,/,/,-6,-16
CCOC(=O)c1sc2nc3n(c(=O)c2c1C)CCC(C)CC3 (configuration not stated),3,22,-15,-31,78*,1
Cc1cc(-c2ccc(S(=O)(=O)N3CCCCC3)s2)on1,-2,9,-1,-4,26,-1
CC(NC(=O)c1ccc(N2CCCC2)c([N+](=O)[O-])c1)c1ccc(S(N)(=O)=O)cc1 (configuration not stated),0,5,-1,23,-1,98*
Cc1ccc(S(=O)(=O)NCCC(=O)Nc2ncccc2O)cc1C,-1,10,3,10,/,4
COc1ccc(C(=O)N=c2sc3c(C)ccc(OC)c3n2C)cc1OC,14,10,42,62*,3,-4
Nc1ccc2c(c1)C/C(=C/c1ccco1)C2=O,94*,17,-6,11,5,1
COc1ccc(NC(=S)Nc2ccccc2)cn1,0,0,8,4,-7,-234
CN(c1ccccc1)c1nc(-n2ccnc2)nc(-n2ccnc2)n1,10,40,-2,11,24,-6
CC(C)(C)C#CCn1c(/C=[N+](\[O-])C2CCCCC2)nc2ccccc21,-1,13,21,36,15,7
c1ccc(N2CCN(c3ncccn3)CC2)cc1,-1,16,-5,-6,-16,98*
COc1ccc(/C=N/N=C2\SC(CC(=O)O)C(=O)N2c2ccccc2)c(OC)c1 (configuration not stated),4,1,1,-11,-15,45
COc1cccc(-c2cc(C(=O)Nc3cccnc3)no2)c1,-8,8,33,78*,-1,-10
Cc1ccc(-c2nc(CS(=O)CC(=O)NCCN3CCCCCC3)c(C)o2)cc1 (configuration not stated),5,13,-1,-2,32,98*
S=c1nc(-c2ccccc2Cl)n(Cc2cccnc2)c2c1CCCC2,17,12,-2,-9,1,99*
COC(=O)C(NC(=O)CNS(=O)(=O)c1ccc(Br)cc1)c1ccccc1 (configuration not stated),-2,27,19,54*,8,5
O=C(Nc1ccc(CN2CCOCC2)cc1)c1cc2ccccc2o1,-2,5,10,9,-22,-8
CC(C(=O)NC1CCCC1)N(C(=O)c1snc(C(N)=O)c1N)c1ccc2c(c1)OCCO2 (configuration not stated),5,2,-14,5,10,96*
